≈ marks a conversion by molar mass, not a printed value.

A short description of test [1]: Cytotoxicity against human KBV1 cells in absence of vinblastine. Type of test: functional. As to conditions: KB-V1, read-out: ED50 (the source's name); call rule not given here.
In the next test the test system is P388. The test is described as follows: Cytotoxicity against mouse P388 cells. Type of test: functional. As to conditions: read-out: ED50 (the source's name).
A short description of test [2]: Cytotoxicity against human BC1 cells. Type of test: functional. As to conditions: read-out: ED50 (the source's name).
Test [3] is described as follows: Cytotoxicity against human KBV1 cells in presence of vinblastine. Type of test: functional. The note with it: KB-V1, read-out: ED50 (the source's name).
Test [4] has as its target Human immunodeficiency virus type 1 reverse transcriptase (Human immunodeficiency virus 1) (UniProt Q72547). The test is described as follows: Inhibition of HIV1 reverse transcriptase at 80 ug/ml. The gist of the method: (§1)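 HIV-1 reverse transcriptase inhibition, run by an assay procedure the authors described earlier. Each test concentration was run in duplicate in three separate experiments, and the reported value is the average of the three experiments.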

The target is the same in test [5]. The test is described as follows: Inhibition of HIV1 reverse transcriptase at 20 ug/ml. The essentials: as §1
The target is the same in test [6]. The test is described as follows: Inhibition of HIV1 reverse transcriptase at 60 ug/ml. The essentials: as §1
A short description of test [7]: Inhibition of HIV2 reverse transcriptase. Further details: species or system Human immunodeficiency virus 2.
In test [8] the target is Human immunodeficiency virus type 1 reverse transcriptase (Human immunodeficiency virus 1) (UniProt Q72547). The test is described as follows: Inhibition of HIV1 reverse transcriptase at 250 ug/ml. The gist of the method:
as §1

The target is the same in test [9]. The test is described as follows: Inhibition of HIV1 reverse transcriptase at 150 ug/ml. The essentials:
as §1

Test [10] can be described thus: Cytotoxicity against human U373 cells. The test is classed as functional, U-373MG ATCC. As to conditions: U373 MG, read-out: ED50 (the source's name).
The test system of a further test is SK-MEL-2. The test is described as follows: Cytotoxicity against human SK-MEL-2 cells. As to conditions: read-out: ED50 (the source's name). The test is classed as functional.
For the next test, the system named is A-431. The test is described as follows: Cytotoxicity against human A431 cells. Type of test: functional. The note with it: read-out: ED50 (the source's name).
A further test deals with KB. The test is described as follows: Cytotoxicity against human KB cells. The note with it: read-out: ED50 (the source's name). The test is classed as functional.
For test [11], the target named is Human immunodeficiency virus type 1 reverse transcriptase (Human immunodeficiency virus 1) (UniProt Q72547). The test is described as follows: Inhibition of HIV1 reverse transcriptase at 200 ug/ml. The essentials: as §1
The nature of test [12]: Cytotoxicity against human Col1 cells. Type of test: functional. The note with it: read-out: ED50 (the source's name).
The next test concerns ZR-75-1. The test is described as follows: Cytotoxicity against human ZR-75-1 cells. The test is classed as functional. The note with it: read-out: ED50 (the source's name).
Test [13] has as its target Human immunodeficiency virus type 1 reverse transcriptase (Human immunodeficiency virus 1) (UniProt Q72547). The test is described as follows: Inhibition of HIV1 reverse transcriptase at 40 ug/ml. The gist of the method:
as §1

The test system of the next test is HT-1080. The test is described as follows: Cytotoxicity against human HT1080 cells. Type of test: functional. The note with it: read-out: ED50 (the source's name).
Test [14] concerns the target Human immunodeficiency virus type 1 reverse transcriptase (Human immunodeficiency virus 1) (UniProt Q72547). The test is described as follows: Inhibition of HIV1 reverse transcriptase at 100 ug/ml. The gist of the method:
as §1

The next test deals with Lu1. The test is described as follows: Cytotoxicity against human Lu1 cells. The test is classed as functional. The note with it: read-out: ED50 (the source's name).
Test [15] concerns the target T1, Human immunodeficiency virus type 1 reverse transcriptase (Human immunodeficiency virus 1, UniProt Q72547). The test is described as follows: Inhibition of HIV1 reverse transcriptase. The essentials:
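HIV-1 RT inhibition was measured by a previously published method. Each value is the mean of three experiments, each run in duplicate. Test levels reached 250 µg/ml in the assay mixture.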

The test system of another test is LNCaP. The test is described as follows: Cytotoxicity against human LNCAP cells. As to conditions: read-out: ED50 (the source's name). Type of test: functional.
Test [16] has as its target T1, Human immunodeficiency virus type 1 reverse transcriptase. The test is described as follows: Inhibition of drug-resistant HIV1 reverse transcriptase.

In the case of `C=C(Cc1ccc2c(c1)OCO2)C(=C)Cc1ccc(O)cc1O` [ANOLIGNAN A], the EC50 in test [1] is above 20 µg/mL; in the test with P388, above 20 µg/mL; in test [2], 4.3 µg/mL (≈ 13.9 µM); in [3] it was above 20 µg/mL; in [10], 13.5 µg/mL (≈ 43.5 µM); in the test on SK-MEL-2 it was 7.6 µg/mL (≈ 24.5 µM). Moreover, the EC50 in the test on A-431 is above 20 µg/mL; in the test with KB, above 20 µg/mL; in test [12] it was 16.8 µg/mL (≈ 54.1 µM); in the test with ZR-75-1 it was 6.1 µg/mL (≈ 19.7 µM); in the test on HT-1080 it was 13.1 µg/mL (≈ 42.2 µM); with Lu1, 15.8 µg/mL (≈ 50.9 µM). In addition, the EC50 in the test with LNCaP was determined as 10.8 µg/mL (≈ 34.8 µM). Further, the inhibition was 68.3% in test [4]; 4.1% in test [5]; 51.5% in test [6]; 97.4% in [8]; 80.8% in test [9]; 92.8% in [11]. The inhibition was found to be 33.8% in test [13] and 73.9% in test [14]. Also, the concentration for half-maximal inhibition (IC50) was 156.9 µg/mL (≈ 506 µM) in [7], 195 µM in test [15] (read-out: IC50 (converted)) and 342 µM in [16].
`C[C@@H]1[C@H](C)[C@H](c2ccc(O)cc2)O[C@@H]1c1ccc(O)cc1` [ANOLIGNAN C]: the EC50 was above 20 µg/mL in test [1]; above 20 µg/mL in the test on P388; above 20 µg/mL in [2]; above 20 µg/mL in test [3]; 18.5 µg/mL (≈ 65.1 µM) in test [10]; 7.6 µg/mL (≈ 26.7 µM) with SK-MEL-2. The EC50 was above 20 µg/mL with A-431; above 20 µg/mL in the test on KB; 16.8 µg/mL (≈ 59.1 µM) in test [12]; 6.1 µg/mL (≈ 21.5 µM) with ZR-75-1; 13.1 µg/mL (≈ 46.1 µM) with HT-1080; 15.8 µg/mL (≈ 55.6 µM) in the test on Lu1. In addition, the EC50 with LNCaP is 10.8 µg/mL (≈ 38 µM). In addition, the half-maximal inhibitory concentration (IC50) result in test [15] is reported as “Not Active”.
For the compound `COc1cc(C[C@@H](CO)[C@H](CO)Cc2ccc(O)c(OC)c2)ccc1O` [(+)-SECOISOLARICIRESINOL], in [15], the IC50 result is reported as “Not Active”.
As to `C=C(Cc1ccc(O)cc1)C(=C)Cc1ccc(O)cc1` [ANOLIGNAN B], the EC50 was above 20 µg/mL in test [1]; 1 µg/mL (≈ 3.75 µM) with P388; 5.1 µg/mL (≈ 19.1 µM) in test [2]; above 20 µg/mL in [3]; 5.7 µg/mL (≈ 21.4 µM) in [10]; 19 µg/mL (≈ 71.3 µM) in the test with SK-MEL-2. Besides, the EC50 with A-431 was above 20 µg/mL; in the test on KB, above 20 µg/mL; in test [12], 18 µg/mL (≈ 67.6 µM); in the test on ZR-75-1 it was above 20 µg/mL; with HT-1080 it was 4.7 µg/mL (≈ 17.6 µM); in the test with Lu1 it was 11.1 µg/mL (≈ 41.7 µM). The EC50 with LNCaP came out at 8.7 µg/mL (≈ 32.7 µM). Moreover, the inhibition in [4] was found to be 20.9%; in test [5], 10%; in test [6], 25.5%; in [9] it was 31.2%; in [11], 32.9%; in [13], 17.7%. Besides, the inhibition in [14] amounted to 27.4%. Moreover, in [15] (read-out: IC50 (converted)), the IC50 is 4020 µM.

The inhibition is how much of the control response was suppressed. A high value points to a response far below the control. By IC50 is commonly meant the midpoint of a concentration-inhibition curve.

For the origin of these results see ChEMBL document CHEMBL1148040, “New lignans from Anogeissus acuminata with HIV-1 reverse transcriptase inhibitory activity” (J Nat Prod, 1994).
